From ChEMBL document CHEMBL2203063, “Azo-reductase activated budesodine prodrugs for colon targeting” (Bioorg Med Chem Lett, 2012)

Key:
[1] = Chemical stability in simulated gastric juice up to 24 hrs; type: physicochemical; settings: simulated gi fluid
How it was run: (§1)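 Prodrug incubated in simulated duodenal or gastric juice at 37 °C and followed for up to 24 h to see whether it stays intact.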

[2] = Prodrug conversion assessed as Clostridium perfringes azoreductase-mediated reduction after 6 hrs at pH 7.4; type: ADME; settings: clostridium perfringens, pH 7.4, 6 h
How it was run: (§2)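 Prodrugs incubated anaerobically with a suspension of azoreductase-producing Clostridium perfringens at 37 °C, pH 7.4, sampled over 24 h. Progress curves tracked loss of prodrug and appearance of budesonide and linker byproducts (the dihydroquinolone or 3,3-dimethyl-1,3-dihydro-indol-2-one). Assay conditions follow the group's earlier method.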

[3] = Chemical stability in simulated doudenal juice up to 24 hrs; type: physicochemical; how it was run: as §1
[4] = Prodrug conversion assessed as Clostridium perfringes azoreductase-mediated budesonide formation at pH 7.4; type: ADME; settings: clostridium perfringens; how it was run: as §2
[5] = Drug metabolism assessed as Clostridium perfringes azoreductase-mediated hydrolysis at pH 7.4; type: ADME; settings: clostridium perfringens
[6] = Drug metabolism assessed as Clostridium perfringes azoreductase-mediated cyclization to dihydroquinolone at pH 7.4; type: ADME; settings: clostridium perfringens; how it was run: as §2
[7] = Prodrug conversion in buffer assessed as half life of cyclization at pH 5.5; type: physicochemical
[8] = Prodrug conversion in buffer assessed as half life of cyclization at pH 3.44; type: physicochemical
[9] = Prodrug conversion in buffer assessed as half life of cyclization at pH 5; type: physicochemical
[10] = Prodrug conversion in buffer assessed as half life of cyclization at pH 7 to 7.5; type: physicochemical
[11] = Prodrug conversion in buffer assessed as half life of cyclization at pH 2.5; type: physicochemical
[12] = Drug metabolism assessed as Clostridium perfringes azoreductase-mediated hydrazine formation at pH 7.4 by HPLC analysis; type: ADME; settings: clostridium perfringens
[13] = Drug metabolism assessed as Clostridium perfringes azoreductase-mediated hydrazine reoxidation to parent azo compound formation at pH 7.4 by HPLC analysis; type: ADME; settings: clostridium perfringens

Structure (SMILES) | Stability [1] | Drug metabolism [2] | Stability [3] | Drug metabolism [4] | Drug metabolism [5] | Drug metabolism [6] | t1/2 [7] [min] | t1/2 [8] [min] | t1/2 [9] [min] | t1/2 [10] [min] | t1/2 [11] [min] | Drug metabolism [12] | Drug metabolism [13]
CCCC1O[C@@H]2C[C@H]3[C@@H]4CCC5=CC(=O)C=C[C@]5(C)[C@H]4[C@@H](O)C[C@]3(C)[C@]2(C(=O)COC(=O)CCc2ccccc2/N=N/c2ccc(O)c(C(=O)O)c2)O1 (mixture of isomers) | Stable | Active | Stable | Active | Not Active | – | – | – | – | – | – | – | –
CCCC1O[C@@H]2C[C@H]3[C@@H]4CCC5=CC(=O)C=C[C@]5(C)[C@H]4[C@@H](O)C[C@]3(C)[C@]2(C(=O)COC(=O)C(C)(C)c2ccccc2/N=N/c2ccc(O)c(C(=O)O)c2)O1 (mixture of isomers) | Stable | Active | Stable | Active | – | Active | – | – | – | – | – | – | –
CCCC1O[C@@H]2C[C@H]3[C@@H]4CCC5=CC(=O)C=C[C@]5(C)[C@H]4[C@@H](O)C[C@]3(C)[C@]2(C(=O)COC(=O)CCc2ccccc2N)O1 (mixture of isomers) | – | – | – | – | – | – | 73.2 | 29.3 | 52.7 | 201 | 25.9 | – | –
CCCC1O[C@@H]2C[C@H]3[C@@H]4CCC5=CC(=O)C=C[C@]5(C)[C@H]4[C@@H](O)C[C@]3(C)[C@]2(C(=O)COC(=O)CCc2ccccc2/N=N/c2ccc(C(=O)O)cc2)O1 (mixture of isomers) | Stable | Not Active | Stable | Not Active | – | – | – | – | – | – | – | Active | Active
